Measured values reported in ChEMBL document CHEMBL3877308, “Design, synthesis and in vitro biological evaluation of oligopeptides targeting E. coli type I signal peptidase (LepB)” (Bioorg Med Chem, 2017).
Converted amounts (≈) assume the structure as drawn.

Assays:
[1] = target: Signal peptidase I (Escherichia coli K-12) (UniProt P00803); experiment: Inhibition of full length Escherichia coli His6-tagged LepB expressed in Escherichia coli C43(DE3) at 100 uM using dabcyl-VEVGGTATAGAFSRPGLE-(EDANS) as substrate preincubated for 10 mins followed by substrate addition measured for 2 hrs by FRET assay relative to control
Sequence of Signal peptidase I (Escherichia coli K-12) (P00803 whole entry): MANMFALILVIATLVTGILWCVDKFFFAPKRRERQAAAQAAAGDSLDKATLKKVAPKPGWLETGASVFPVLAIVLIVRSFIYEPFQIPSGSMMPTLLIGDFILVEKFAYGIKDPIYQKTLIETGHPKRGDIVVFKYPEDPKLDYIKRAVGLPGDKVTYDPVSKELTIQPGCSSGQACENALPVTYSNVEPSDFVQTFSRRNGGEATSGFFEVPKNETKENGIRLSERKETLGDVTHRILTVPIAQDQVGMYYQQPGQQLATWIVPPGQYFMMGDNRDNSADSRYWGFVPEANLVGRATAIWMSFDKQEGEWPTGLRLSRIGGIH
In short: (§1)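 Enzyme came from the membrane fraction, extracted with 1% reduced Triton X-100 and purified by metal-chelation chromatography in 0.5% detergent. FRET pair was dabcyl acceptor and EDANS donor. EcLepB (final about 50 nM) was pre-incubated with compound 10 min at 22 °C. Reaction was then run with 8 µM substrate, following the linear fluorescence increase at 22 °C for 2 h.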

[2] = target: Signal peptidase I (Escherichia coli K-12, UniProt P00803); experiment: Inhibition of full length Escherichia coli His6-tagged LepB expressed in Escherichia coli C43(DE3) using dabcyl-VEVGGTATAGAFSRPGLE-(EDANS) as substrate preincubated for 10 mins followed by substrate addition measured for 2 hrs by FRET assay
Sequence of Signal peptidase I (P00803 whole entry): as above
In short: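 Enzyme extracted from the membrane fraction with 1% reduced Triton X-100 and purified by metal-chelation chromatography in 0.5% detergent. Enzyme (final ~50 nM) was pre-incubated with compound for 10 min at 22 °C. The linear rise in EDANS donor fluorescence (dabcyl acceptor) was then followed at 22 °C for 2 h. IC50 came from non-linear regression of sigmoidal rate-versus-concentration curves.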

[3] = target: Signal peptidase I (Escherichia coli K-12) (UniProt P00803); experiment: Inhibition of full length Escherichia coli His6-tagged LepB expressed in Escherichia coli C43(DE3) assessed as residual activity at 2.5 uM using dabcyl-VEVGGTATAGAFSRPGLE-(EDANS) as substrate preincubated for 10 mins followed by substrate addition measured for 2 hrs by FRET assay relative to control; in short: as §1
[4] = target: Signal peptidase I (Escherichia coli K-12) (UniProt P00803); experiment: Inhibition of full length Escherichia coli His6-tagged LepB expressed in Escherichia coli C43(DE3) assessed as residual activity at 5 uM using dabcyl-VEVGGTATAGAFSRPGLE-(EDANS) as substrate preincubated for 10 mins followed by substrate addition measured for 2 hrs by FRET assay relative to control; in short: as §1
[5] = target: Signal peptidase I (Escherichia coli K-12) (UniProt P00803); experiment: (§2) Inhibition of full length Escherichia coli His6-tagged LepB expressed in Escherichia coli C43(DE3) assessed as residual activity at 10 uM using dabcyl-VEVGGTATAGAFSRPGLE-(EDANS) as substrate preincubated for 10 mins followed by substrate addition measured for 2 hrs by FRET assay relative to control; in short: as §1
[6] = target: Signal peptidase I (Escherichia coli K-12) (UniProt P00803); experiment: as §2, with “at 1.25” for “at 10”; in short: as §1
[7] = target: Signal peptidase I (Escherichia coli K-12) (UniProt P00803); experiment: as §2, with “at 0.625” for “at 10”; in short: as §1
[8] = target: Signal peptidase I (Escherichia coli K-12) (UniProt P00803); experiment: as §2, with “at 0.313” for “at 10”; in short: as §1
[9] = target: Signal peptidase I (Escherichia coli K-12) (UniProt P00803); experiment: as §2, with “at 0.156” for “at 10”; in short: as §1
[10] = target: Signal peptidase I (Escherichia coli K-12) (UniProt P00803); experiment: as §2, with “at 0.078” for “at 10”; in short: as §1
[11] = target: Signal peptidase I (Escherichia coli K-12) (UniProt P00803); experiment: as §2, with “at 0.039” for “at 10”; in short: as §1
[12] = target: Signal peptidase I (Escherichia coli K-12) (UniProt P00803); experiment: as §2, with “at 0.02” for “at 10”; in short: as §1
[13] = target: Signal peptidase I (Escherichia coli K-12) (UniProt P00803); experiment: as §2, with “at 0.01” for “at 10”; in short: as §1
[14] = tested on: Escherichia coli; experiment: Antibacterial activity against wild type Escherichia coli ATCC 25922 after 16 to 20 hrs by broth microdilution assay; type: functional
In short: (§3)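 MIC by broth microdilution in cation-adjusted Mueller-Hinton II medium, following EUCAST and CLSI guidelines; panel of Gram-negative strains plus S. aureus ATCC 29213.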

[15] = tested on: Escherichia coli; experiment: Antibacterial activity against Escherichia coli CH3130 harboring tolC deletion mutant after 16 to 20 hrs by broth microdilution assay; type: functional
In short: (§4)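 Broth microdilution MIC in cation-adjusted Mueller-Hinton II medium, following EUCAST and CLSI guidelines; tested on a panel of Gram-negative strains plus S. aureus ATCC 29213 (wild-type).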

[16] = tested on: Escherichia coli; experiment: Antibacterial activity against Escherichia coli D22 harboring lpxC mutant after 16 to 20 hrs by broth microdilution assay; type: functional; in short: as §4
[17] = tested on: Pseudomonas aeruginosa; experiment: Antibacterial activity against wild type Pseudomonas aeruginosa PAO1 after 16 to 20 hrs by broth microdilution assay; type: functional; in short: as §3
[18] = tested on: Pseudomonas aeruginosa; experiment: Antibacterial activity against wild type Pseudomonas aeruginosa PAO750 harboring efflux defective mutant after 16 to 20 hrs by broth microdilution assay; type: functional; in short: as §4
[19] = tested on: Klebsiella pneumoniae; experiment: Antibacterial activity against wild type Klebsiella pneumoniae […] after 16 to 20 hrs by broth microdilution assay; type: functional; in short: as §3
[20] = tested on: Staphylococcus aureus; experiment: Antibacterial activity against wild type Staphylococcus aureus ATCC 29213 after 16 to 20 hrs by broth microdilution assay; type: functional; in short: as §3
[21] = tested on: Acinetobacter baumannii; experiment: Antibacterial activity against wild type Acinetobacter baumannii ATCC 19606 after 16 to 20 hrs by broth microdilution assay; type: functional; in short: as §3
[22] = Cytotoxicity against human HepG2 cells assessed as reduction in cell viability after 72 hrs by fluorescein diacetate dye based fluorometric microculture assay; type: toxicity
In short: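 FMCA on HepG2 cells read at 72 h. Survival index (%) is fluorescence in test wells as percent of control cultures, with blank values subtracted. IC50 was obtained by non-linear regression of log concentration-effect curves.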

[23] = Hemolytic activity against human RBC at 100 uM after 45 mins by spectrophotometric method relative to control; type: ADME, cell-based, Erythrocyte; settings: red blood cells (RBC), read-out: Activity
In short: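 Hemolysis was tested using red blood cells from heparinized human blood.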

[24] = target: Signal peptidase I (Escherichia coli K-12) (UniProt P00803); experiment: as §2, with “at 0.002” for “at 10”; in short: as §1
[25] = target: Signal peptidase I (Escherichia coli K-12) (UniProt P00803); experiment: as §2, with “at 0.001” for “at 10”; in short: as §1
[26] = target: Signal peptidase I (Escherichia coli K-12) (UniProt P00803); experiment: as §2, with “at 0.0005” for “at 10”; in short: as §1

| inhibition [1] [%] | SMILES | IC50 [2] [nM] | Activity [3] [%] | Activity [4] [%] | Activity [5] [%] | Activity [6] [%] | Activity [7] [%] | Activity [9] [%] | Activity [13] [%] | MIC [14] [µg/mL] | MIC [15] [µg/mL] | MIC [16] [µg/mL] | MIC [17] [µg/mL] | MIC [18] [µg/mL] | MIC [19] [µg/mL] | MIC [20] [µg/mL] | MIC [21] [µg/mL] | IC50 at 72 h [22] [nM] | hemolysis at 0.75 h, 100 µM [23] [%] | other results |
| --- | --- | --- | --- | --- | --- | --- | --- | --- | --- | --- | --- | --- | --- | --- | --- | --- | --- | --- | --- | --- |
| 14.4 | CCCCCCCCCC(=O)N1CCC[C@H]1C(=O)N[C@H](C(=O)N[C@@H](C)C(=O)N[C@@H](CC(N)=O)C(=O)N[C@@H](C)C(=O)C(=O)NCc1cccc2ccccc12)[C@H](C)O | – | – | – | – | – | – | – | – | – | – | – | – | – | – | – | – | – | – | – |
| 31.3 | CCCCCCCCCC(=O)N1CCC[C@H]1C(=O)N[C@H](C(=O)N[C@@H](C)C(=O)N[C@@H](CC(N)=O)C(=O)N[C@@H](C)C(=O)N1CCC[C@H]1C(=O)NC)[C@H](C)O | – | – | – | – | – | – | – | – | – | – | – | – | – | – | – | – | – | – | – |
| 18 | CC(=O)N[C@@H](C)B1O[C@@H]2C[C@@H]3C[C@@H](C3(C)C)[C@]2(C)O1 | – | – | – | – | – | – | – | – | – | – | – | – | – | – | – | – | – | – | – |
| – | CCCCc1ccc(-c2ccc(C(=O)N[C@@H](CCN)C(=O)N[C@H](C(=O)N[C@@H](C)C(=O)N[C@@H](CCCCN)C(=O)N[C@@H](C)B3O[C@@H]4C[C@@H]5C[C@@H](C5(C)C)[C@]4(C)O3)[C@H](C)O)cc2)cc1 | 110 | 3.33 | 0.501 | -0.117 | 0.522 | 6.98 | 25.3 | 86.8 | 8 (≈ 9.3 µM) | 4 (≈ 4.65 µM) | 1 (≈ 1.16 µM) | 32 (≈ 37.2 µM) | 8 (≈ 9.3 µM) | 2 (≈ 2.33 µM) | < 0.125 | 32 (≈ 37.2 µM) | 12500 | 12.8 | Activity [24]: 98.2%; Activity [8]: 18.9%; Activity [10]: 72.7%; Activity [11]: 80.2% |
| 22.5 | CC(=O)N1CCC[C@H]1C(=O)N[C@H](C(=O)N[C@@H](C)C(=O)N[C@@H](CC(N)=O)C(=O)N[C@@H](C)C(=O)C(=O)NC(C)(C)C)[C@H](C)O | – | – | – | – | – | – | – | – | – | – | – | – | – | – | – | – | – | – | – |
| 26.6 | CC(=O)N[C@@H](C)C(=O)N[C@@H](CC(N)=O)C(=O)N[C@@H](C)C(=O)C(=O)NCc1cccc2ccccc12 | – | – | – | – | – | – | – | – | – | – | – | – | – | – | – | – | – | – | – |

| SMILES | inhibition [1] [%] | IC50 [2] [nM] | Activity [3] [%] | Activity [4] [%] | Activity [5] [%] | Activity [6] [%] | Activity [7] [%] | Activity [9] [%] | Activity [13] [%] | MIC [14] [µg/mL] | MIC [15] [µg/mL] | MIC [16] [µg/mL] | MIC [17] [µg/mL] | MIC [18] [µg/mL] | MIC [19] [µg/mL] | MIC [20] [µg/mL] | MIC [21] [µg/mL] | IC50 at 72 h [22] [nM] | hemolysis at 0.75 h, 100 µM [23] [%] | other results |
| --- | --- | --- | --- | --- | --- | --- | --- | --- | --- | --- | --- | --- | --- | --- | --- | --- | --- | --- | --- | --- |
| CCCCCCc1ccc(-c2ccc(C(=O)N3CCC[C@H]3C(=O)N[C@H](C(=O)N[C@@H](C)C(=O)N[C@@H](CC(N)=O)C(=O)N[C@@H](C)B(O)O)[C@H](C)O)cc2)cc1 | > 50 | 230 | 7.49 | 4.71 | 7.23 | 16.8 | 33.5 | 62.6 | 97.1 | > 64 | > 64 | > 64 | > 64 | > 64 | > 64 | 4 (≈ 5.43 µM) | > 64 | > 64000 | 1.1 | Activity [8]: 38.4%; Activity [10]: 95.5%; Activity [11]: 97%; Activity [12]: 97.9% |
| CCCCCCc1ccc(-c2ccc(C(=O)N3CC(CN)C[C@H]3C(=O)N[C@H](C(=O)N[C@@H](C)C(=O)N[C@@H](CC(N)=O)C(=O)N[C@@H](C)B3O[C@@H]4C[C@@H]5C[C@@H](C5(C)C)[C@]4(C)O3)[C@H](C)O)cc2)cc1 (stereo partly drawn) | > 50 | 18 | 0.353 | 4.04 | 3.93 | 0.881 | 5.53 | 6.31 | 81.6 | 32 (≈ 35.6 µM) | 4 (≈ 4.44 µM) | 1 (≈ 1.11 µM) | 64 (≈ 71.1 µM) | 8 (≈ 8.89 µM) | 16 (≈ 17.8 µM) | 0.5 (≈ 0.556 µM) | 32 (≈ 35.6 µM) | 18600 | 5.7 | Activity [24]: 88.8%; Activity [12]: 37.6%; Activity [25]: 89.7%; Activity [26]: 99.3% |
